Bioassay records: PubChem, several laboratories
Most compounds without a hit are left out; they make up all but 2.8% or so of the library.
NPY1 pot ag: potentiates or activates human NPY-Y1 receptor; NPY-Y1 expressing cells, potentiator/agonist activation; AID 1304; 220,000 tested, 0.37% active; activation, % at 3.6 µM; in the data active = activation above about 33%, passing the limit was not always enough;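 also: cells stimulated with NPY at EC10 then isoproterenol at EC100; 0% = low agonist plus stimulus and 100% = saturating agonist plus stimulus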
NPY-Y1 antag: antagonists of human neuropeptide Y receptor Y1; HEK293-CNG Y1 cells, membrane potential fluorescence; NPY at EC95, then isoproterenol; inhibition, % at 3.6 µM; 200,000 tested, 1% active; AID 1040;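 active = inhibition above the campaign mean inhibition of all tested compounds plus 3 SD, cut at about 20% in these data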;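 also: 0% = DMSO wells given NPY plus isoproterenol and 100% = isoproterenol alone without NPY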
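Assay system: HEK293 cells with Y1 receptor plus CNG channel | Probe or stimulus: NPY (25 nM), isoproterenol (1 µM), Ro 20-1724 (25 µM) | Timing: Compound incubation 1 h at room temperature, readout 45 min post-stimulation | Measured by: Membrane-potential fluorescent dye readout | Benchmarks: High control isoproterenol alone, low control NPY with isoproterenol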
NPY2 pot ag: potentiators or agonists of human neuropeptide Y receptor Y2. cells expressing NPY-Y2, potentiator/agonist read-out. activation, % at 3.6 µM. 220,000 tested, 0.45% active. P49146; in the data active = activation above about 27%;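 also: cells stimulated with NPY near EC25 plus isoproterenol at EC100; 0% = vehicle plus submaximal agonist and 100% = vehicle plus saturating agonist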
EP2 antag: EP2 receptor (human) inhibition; P43116; inhibition, % at 25 µM; 260,000 tested, 0.52% active; AID 1422; C6 glioma cells expressing human EP2, cAMP TR-FRET; cells stimulated with saturating PGE2;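 active = percent inhibition above 40 after rounding to a whole number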;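 also: rat C6 glioma host cells with rolipram phosphodiesterase inhibitor present; the protocol text gives 20 µM as final concentration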
Target sequence (P43116 whole entry, looked up): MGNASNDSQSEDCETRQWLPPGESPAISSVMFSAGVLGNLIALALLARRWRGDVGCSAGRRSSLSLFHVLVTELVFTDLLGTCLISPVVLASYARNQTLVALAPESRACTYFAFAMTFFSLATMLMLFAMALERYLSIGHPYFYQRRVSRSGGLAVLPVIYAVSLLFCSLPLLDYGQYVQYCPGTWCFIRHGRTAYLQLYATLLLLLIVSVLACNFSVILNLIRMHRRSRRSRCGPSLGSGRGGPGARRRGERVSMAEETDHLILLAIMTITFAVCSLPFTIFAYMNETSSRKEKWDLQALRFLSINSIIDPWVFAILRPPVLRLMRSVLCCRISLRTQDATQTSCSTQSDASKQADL
EP2 mod: modulators of human EP2 prostaglandin E2 receptor; P43116; EP2-expressing cells, cAMP HTRF FRET, PGE2 co-stimulation; induction, % at 25 µM; 260,000 tested, 0.83% active;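 active = compounds whose cAMP rise, as percent of the full-agonist control response, exceeds 60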;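 also: rat C6 glioma line stably carrying human EP2 under a CMV promoter; the protocol text gives 20 µM as final concentration; 100% = response of wells given 1 µM PGE2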
NPY Y2 blocker: antagonists of human neuropeptide Y receptor Y2; P49146; NPY-Y2 expressing cells, antagonist mode; inhibition, % at 2.7 µM; 140,000 tested, 0.99% active; AID 793; in the data active = inhibition above about 17%;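 also: 0% = vehicle with agonist challenge and 100% = reference antagonist with challenge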
EP2 confirm: human EP2 receptor cAMP induction, negative in counter-screens; shares compounds with EP2 mod; C6 glioma EP2 cells, cAMP HTRF induction; plus low (about EC15) PGE2 agonist; calls only at 20 µM (by protocol); 1,300 tested, 47% active; AID 1080;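 active = cAMP induction above 50% in the main assay while under 30% in all four parallel counter assays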;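 also: rat C6 glioma cells stably expressing human EP2 receptor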
The depositor's hits bear a star; i = inactive; . = not tested or not shown; + = active, no number; ! = a repeat was not active.

SMILES	NPY1 pot ag	NPY-Y1 antag	NPY2 pot ag	EP2 antag	EP2 mod	NPY Y2 blocker	EP2 confirm
Cc1c(F)cccc1NC(=O)CCCCCC1NC(=O)NC1C (stereo not drawn)	11	5	-4	9	77*	.	i
O=C(O)c1ccc(-n2ccnc2)c([N+](=O)[O-])c1	-4	1	-8	3	34	0	.
Cc1ccc2c(c1)c1n[nH]c(=S)nc1n2Cc1ccccc1	.	.	.	12	-23	.	.
O=C(O)CCCCCCCCCCCc1ccccc1	5	0	10	10	78*	.	+
COc1ccc(-n2c(COc3ccc(Cl)cc3)nnc2SCc2ccc(C#N)cc2)cc1	-15	1	5	5	53	3	i
C=Cn1ncc(CN(Cc2ccc(C)o2)C2CC(C)(C)NC(C)(C)C2)c1C	.	.	.	8	-23	.	.
Oc1ccccc1C1=Nc2ccccc2N=C(c2cccs2)C1	-12	9	-7	3	47	3	.
COc1cc(-c2csc(N3CCOCC3)n2)cc(OC)c1OC	2	-1	19	11	9	0	.
CC1=Nc2ccccc2/C1=C/c1sc(=S)n(-c2cccc(C(=O)O)c2)c1O	8	2	-1	7	71*	.	+
COC(=O)c1c(NC(=O)c2cccs2)sc2c1CCC(C)C2 (stereo not drawn)	-26	-2	8	10	64*	1	i
CCSc1nc2c(c(=O)[nH]c(=O)n2C)n1Cc1ccc(Cl)cc1	-17	2	-7	11	66*	3	i
CSc1ccccc1NC(=O)CN(C)Cc1cccc(Cl)c1	-7	2	-22	6	66*	.	+
CCC(C)(C)n1nnnc1C(c1cc2cc(OC)c(OC)cc2[nH]c1=O)N1CCOCC1 (stereo not drawn)	.	.	.	9	-1	.	.
CC(C)c1nc2ccccc2c2nn(CC(=O)NCc3ccccc3F)c(=O)n12	.	.	.	6	-1	.	.
COc1ccc(C2c3c(-c4ccccc4O)n[nH]c3C(=O)N2Cc2ccco2)cc1OC (stereo not drawn)	-21	.	-29	5	0	.	.
CCO/C(=C/c1sc2ccccc2[n+]1CC)CC	.	.	.	14	-6	.	.
N#Cc1c(-c2ccccc2)nc(SCC(=O)Nc2ccccc2)[nH]c1=O	-22	4	8	28	33	6	.
C=CCN1CCN(C(c2ccc(Cl)cc2)c2nnnn2Cc2ccco2)CC1 (stereo not drawn)	.	.	.	8	10	.	.
C(=N\N(Cc1ccccc1)c1ccccc1)/c1cccnc1	-4	-1	7	11	70*	.	+
Cc1scc(-c2n[nH]c(=S)n2Cc2ccccc2)c1C	7	9	2	2	51	2	i
Cc1ccccc1Nc1c(-c2ccccn2)nc2ccccn12	35*	6	35*	9	66*	.	i
CCC(C)C(=O)Nc1nnc(C(F)(F)F)s1 (stereo not drawn)	.	.	.	10	-32	.	.
Cc1cc(C)c(S(=O)(=O)c2ccccc2)c(OC(=O)c2c(Cl)cc(Cl)cc2Cl)n1	-23	4	0	16	76*	9	+
CCC(=O)N1CCCc2cc(C(O)CN3CCN(c4cccc(OC)c4)CC3)ccc21 (stereo not drawn)	.	.	.	6	-17	.	.
CC1(C)Oc2ccc(C(=O)N3CCOCC3)cc2N(CC(=O)N2CCOCC2)C1=O	9	3	-4	19	74*	2	i
SMILES	NPY1 pot ag	NPY-Y1 antag	NPY2 pot ag	EP2 antag	EP2 mod	NPY Y2 blocker	EP2 confirm
CCOC(=O)C1CCCN(C(=O)c2ccc(C)cc2O)C1 (stereo not drawn)	-6	3	19	5	66*	1	i
CNC(=O)c1cc2c(=O)n3cc(C)ccc3nc2n(C(C)C)c1=N	10	4	6	14	73*!	1	i
CC(C)(Oc1ccc(Cl)cc1)C(=O)N(Cc1ccccc1)c1ccccn1	-18	16	-5	7	68*	9	+
CCc1cc2ccc(C)c(C)c2nc1SCC(=O)NNC(=O)C(C)C	.	.	.	10	23	.	.
COc1ccc(C2/C(=C(/O)c3ccc(C)cc3)C(=O)C(=O)N2CCO)cc1OC (stereo not drawn)	.	.	.	11	8	.	.
O=C1CCC(C(=O)N(Cc2cccs2)C2(C(=O)NC3CCCCC3)CCCCC2)N1 (stereo not drawn)	-3	17	-17	14	26	.	.
COc1cc(OC)c2c(OC)c(-c3ccc4c(c3)OCO4)c(=O)oc2c1	.	.	.	12	62*	.	i
O=c1c2ccccc2nc(/C=C/c2ccccc2)n1CCc1ccccc1	-9	2	-1	7	80*	13	+
CCOC(=O)c1c(NC(=O)CC(C)C)sc(C(C)=O)c1C	-16	12	-16	6	52	8	i
Cc1ccc(S(=O)(=O)Nc2ccc(Cl)cc2C(=O)c2ccc(F)cc2)cc1	-21	9	-6	20	67*	4	i
Cc1ccc2nc(SCC(=O)NCc3ccco3)c(C)cc2c1	-15	5	-21	7	69*	.	+
CC1(C)Cc2c(sc3c2c(=N)n(Cc2ccco2)c(=O)n3Cc2ccccc2)CO1	-18	9	5	5	59	3	.
CCOC(=O)c1sc(N/N=C/c2cccc(C)c2)nc1C	8	-1	-4	13	46	2	.
S=C(Nc1ccccc1Cl)N(Cc1ccccc1)Cc1ccccn1	-2	16	-4	3	76*	.	+
CC1CCCCN1C(=O)/C(=C\c1ccccc1)c1ccccc1 (stereo not drawn)	2	3	-20	-1	69*	5	i
O=C(O)c1cc2cc(Cl)ccc2[nH]1	.	.	.	10	26	.	.
Cc1cccc(C(=O)c2cnc3ccccc3c2-c2ccccc2)c1	-16	10	3	8	90*	15	+
CC(C)OC(=O)c1c(NC(=O)c2cccs2)sc2c1CCCC2	9	-2	12	6	54	4	+
O=C(COC(=O)c1ccc(O)cc1)Nc1ccccc1-c1ccccc1	-4	2	-2	4	-28	6	.
c1ccc2c(c1)OCC(c1csc3ncnc(N4CCCCC4)c13)O2 (stereo not drawn)	-22	6	9	19	84*	0	+
Cc1cc2oc(C(=O)NC3CCCOC3)cc(=O)c2cc1C (stereo not drawn)	.	.	.	6	-23	.	.
CC(C)(C)OC(=O)COc1cc(O)c2c(=O)cc(-c3ccccc3)oc2c1	9	0	1	12	-6	16	.
Cn1c(COc2cccc3ccccc23)nnc1SCC(=O)NC1CC1	.	.	.	17	16	.	.
O=C(C1CC1)N1CCC[C@@H]1Cn1nc(-c2cccs2)ccc1=O	.	.	.	7	-5	.	.
CCCCCn1c(CN2CCN(c3cc(Cl)ccc3C)CC2)nc2c1c(=O)[nH]c(=O)n2C	-16	1	-4	6	78*	-1	i
COc1ccc(NC(=O)c2cccnc2SC)cc1OC	5	-2	9	4	14	.	.
